According to ChEMBL document CHEMBL1799977, “Discovery of MK-0952, a selective PDE4 inhibitor for the treatment of long-term memory loss and mild cognitive impairment” (Bioorg Med Chem Lett, 2010):
Activity calls are given as the source filed them. No cut-off for these calls is given here.

Tests used:
Rattus norvegicus [1] = assay: Cognitive enhancing effect in Lister rat assessed as recognition of novel object at 0.1 mg/kg, po pretreated 90 mins before sample phase by novel object recognition test; assay type: functional, organism-based; design: dose 0.1 mg/kg
Outline: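 Novel object recognition in rats. Oral dosing in 0.5% methocel 90 min before the sample trial, which ended at 25 s of exploration or 3 min. Choice trial followed with a familiar and a novel object. d2 score = (novel − familiar)/total exploration. n = 21–24; Newman–Keuls test.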

Brain [2] = assay: Drug level in brain of Lister rat during conditional taste aversion test; assay type: ADME, tissue-based; conditions: in vivo, read-out: Drug uptake
Outline: (§1)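 Male hooded Lister rats in the conditioned taste aversion test given oral compound in 0.5% methocel. Plasma and whole brain levels were measured on the tested animals 90 min post-dosing.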

Brain [3] = assay: Drug level in brain of Lister rat during water maze delayed matching to position test; conditions: in vivo, read-out: Drug uptake
Plasma [4] = assay: Drug level in plasma of Lister rat during conditional taste aversion test; assay type: ADME, cell-free; outline: as §1
Rattus norvegicus [5] = organism: Rattus norvegicus; assay: Induction of adverse effect in Lister rat assessed as induction of malaise by conditional taste aversion test; assay type: organism-based; conditions: in vivo
Outline: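 Singly housed male hooded Lister rats, water-deprived 22.5 h/day. On two conditioning days they had 20 min access to 0.1% saccharin, then received oral compound in 0.5% methocel, vehicle, or LiCl 30 mg/kg ip. Consumption on test day was compared with baseline (n = 6–8; Dunnett's test).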

[6] = Inhibition of PDE4 activity in rat whole blood assessed as inhibition of LPS-induced TNF-alpha release; assay type: tissue-based
Rattus norvegicus [7] = organism: Rattus norvegicus; assay: Cognitive enhancing effect in Lister rat assessed as change in escape latency pretreated 30 mins before sample phase by water maze delayed matching to position test; assay type: functional; conditions: read-out: MED
Outline: (§2)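 Rats in a water maze with the platform moved daily, four 60 s trials per day over five days. Oral dosing in 0.5% methocel, 90 or 30 min before the sample trial. Savings score = escape latency difference between trials 1 and 2 over a 4 h delay. n = 10; Newman–Keuls test.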

Plasma [8] = assay: Drug level in plasma of Lister rat during water maze delayed matching to position test
[9] = Clearance in rat at 10 mg/kg, po or 3 mg/kg, iv; assay type: ADME, organism-based; conditions: in vivo
[10] = Half life in rhesus monkey at 10 mg/kg, po or 1 mg/kg, iv; assay type: ADME, organism-based, Macaca mulatta; conditions: in vivo
[11] = Metabolic stability in female rat hepatocytes assessed as compound metabolism level; assay type: ADME, cell-based, Hepatocyte; conditions: read-out: Activity
[12] = biological target: 3',5'-cyclic-AMP phosphodiesterase 4A (Homo sapiens, UniProt P27815); assay: Inhibition of PDE4A; conditions: pooled result: one value given for 3 cell lines, strains, targets or settings
3',5'-cyclic-AMP phosphodiesterase 4A, sequence (P27815 whole entry, the tested form may be a part): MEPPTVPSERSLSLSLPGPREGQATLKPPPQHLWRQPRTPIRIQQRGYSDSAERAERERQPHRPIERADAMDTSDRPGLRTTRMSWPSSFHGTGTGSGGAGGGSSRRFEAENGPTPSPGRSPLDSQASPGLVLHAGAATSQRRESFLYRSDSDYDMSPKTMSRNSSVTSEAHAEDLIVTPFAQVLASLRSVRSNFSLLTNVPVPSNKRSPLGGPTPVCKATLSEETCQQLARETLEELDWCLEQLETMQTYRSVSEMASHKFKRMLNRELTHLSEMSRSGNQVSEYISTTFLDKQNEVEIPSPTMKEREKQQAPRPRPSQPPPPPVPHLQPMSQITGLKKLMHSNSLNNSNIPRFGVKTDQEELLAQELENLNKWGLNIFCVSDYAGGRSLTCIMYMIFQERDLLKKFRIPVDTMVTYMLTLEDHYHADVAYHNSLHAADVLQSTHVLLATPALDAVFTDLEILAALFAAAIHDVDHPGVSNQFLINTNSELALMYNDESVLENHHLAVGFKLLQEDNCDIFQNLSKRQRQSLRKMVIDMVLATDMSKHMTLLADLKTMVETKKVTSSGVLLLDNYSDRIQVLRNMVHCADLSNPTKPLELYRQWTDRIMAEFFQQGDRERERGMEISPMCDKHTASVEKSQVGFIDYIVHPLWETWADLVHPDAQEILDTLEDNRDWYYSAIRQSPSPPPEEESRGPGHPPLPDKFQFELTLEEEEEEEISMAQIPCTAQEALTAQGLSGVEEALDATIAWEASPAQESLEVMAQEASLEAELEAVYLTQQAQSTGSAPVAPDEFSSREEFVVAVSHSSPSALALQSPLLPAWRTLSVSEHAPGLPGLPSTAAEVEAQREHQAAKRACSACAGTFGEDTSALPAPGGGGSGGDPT
Outline: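 Catalytic domains of PDE4A, B and D expressed as GST constructs in SF9 cells (baculovirus). IC50s are averages of at least two experiments.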

[13] = Metabolic stability in rhesus monkey hepatocytes assessed as compound metabolism level; assay type: ADME, cell-based, Macaca mulatta, Hepatocyte; conditions: read-out: Activity
[14] = Drug excretion in bile cannulated male rat assessed as excretion of parent compound in bile at 3 mg/kg, iv using [3H]-labeled compound measured after 8 hrs; assay type: ADME, organism-based; design: dose 3 mg/kg, route intravenous; conditions: in vivo
Outline: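 Permanently bile-cannulated male rats dosed iv with tritiated compound (3 mg/kg, 100 μCi/kg); bile collected 0–8 h and parent expressed as % of total radioactivity.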

[15] = Oral bioavailability in dog at 3 mg/kg; assay type: ADME, organism-based, Canis lupus familiaris; conditions: in vivo
[16] = Oral bioavailability in rat at 10 mg/kg; assay type: ADME, organism-based; conditions: in vivo
Cytochrome P450 2D6 = Cytochrome P450 2D6 (Homo sapiens, UniProt P10635); assay: Inhibition of human CYP2D6; assay type: ADME
Cytochrome P450 2D6, sequence (P10635 whole entry): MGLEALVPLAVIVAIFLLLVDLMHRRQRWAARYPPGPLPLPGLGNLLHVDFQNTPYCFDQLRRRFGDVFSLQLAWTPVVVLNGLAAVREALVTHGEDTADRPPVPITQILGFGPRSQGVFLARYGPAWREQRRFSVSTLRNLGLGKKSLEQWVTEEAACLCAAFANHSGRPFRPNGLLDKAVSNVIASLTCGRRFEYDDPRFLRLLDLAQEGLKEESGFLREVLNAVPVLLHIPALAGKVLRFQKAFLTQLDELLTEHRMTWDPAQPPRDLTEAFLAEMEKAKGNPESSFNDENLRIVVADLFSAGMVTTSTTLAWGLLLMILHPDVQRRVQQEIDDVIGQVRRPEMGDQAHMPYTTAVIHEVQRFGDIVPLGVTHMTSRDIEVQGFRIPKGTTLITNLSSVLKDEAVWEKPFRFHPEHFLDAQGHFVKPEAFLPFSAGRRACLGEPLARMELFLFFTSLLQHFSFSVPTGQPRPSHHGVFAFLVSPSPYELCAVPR

[17] = Clearance in rhesus monkey at 10 mg/kg, po or 1 mg/kg, iv; assay type: ADME, organism-based, Macaca mulatta; conditions: in vivo
Cytochrome P450 2C9 [18] = biological target: T1, Cytochrome P450 2C9 (Homo sapiens, UniProt P11712); assay: Inhibition of human CYP2C9; assay type: ADME
T1 sequence (P11712 whole entry): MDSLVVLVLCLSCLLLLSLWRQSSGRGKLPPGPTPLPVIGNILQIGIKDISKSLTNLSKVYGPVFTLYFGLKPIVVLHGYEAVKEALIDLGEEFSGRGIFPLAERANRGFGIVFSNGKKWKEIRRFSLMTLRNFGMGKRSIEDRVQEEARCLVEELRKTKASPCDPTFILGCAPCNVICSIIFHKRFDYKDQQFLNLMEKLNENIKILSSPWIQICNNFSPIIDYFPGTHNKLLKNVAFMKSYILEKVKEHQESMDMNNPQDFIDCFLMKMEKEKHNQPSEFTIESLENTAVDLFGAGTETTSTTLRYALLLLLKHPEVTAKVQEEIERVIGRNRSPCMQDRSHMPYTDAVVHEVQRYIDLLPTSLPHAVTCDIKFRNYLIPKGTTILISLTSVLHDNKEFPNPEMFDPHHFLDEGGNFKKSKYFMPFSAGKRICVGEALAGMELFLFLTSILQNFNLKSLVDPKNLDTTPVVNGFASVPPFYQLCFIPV

Hepatocyte = assay: Increase in CYP3A4 protein level in human primary hepatocytes at 10 uM by Western blot analysis relative to rifampicin; assay type: ADME, cell-based
Outline: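 Human primary cultured hepatocytes exposed to 10 µM compound; CYP3A4 protein measured by Western blot relative to rifampicin at 10 µM.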

[19] = Inhibition of PDE4 activity in rhesus monkey whole blood assessed as inhibition of LPS-induced TNF-alpha release; assay type: tissue-based; conditions: Macaca mulatta
[20] = Half life in squirrel monkey at 10 mg/kg, po or 1 mg/kg, iv; assay type: ADME, organism-based; conditions: saimiri, in vivo
Phosphodiesterase 4 = Phosphodiesterase 4 (Homo sapiens, UniProt P27815+Q08499+Q07343+Q08493); assay: Inhibition of PDE4 activity in human whole blood assessed as inhibition of LPS-induced TNF-alpha release
[21] = Half life in dog at 3 mg/kg, po or 1 mg/kg, iv; assay type: ADME, organism-based, Canis lupus familiaris; conditions: in vivo
[22] = Clearance in squirrel monkey at 10 mg/kg, po or 1 mg/kg, iv; assay type: ADME, organism-based; conditions: saimiri, in vivo
[23] = Inhibition of PDE4 activity in squirrel monkey whole blood assessed as inhibition of LPS-induced TNF-alpha release; assay type: tissue-based; conditions: Saimiri
[24] = Oral bioavailability in rhesus monkey at 10 mg/kg; assay type: ADME, organism-based, Macaca mulatta; conditions: in vivo
Rattus norvegicus [25] = organism: Rattus norvegicus; assay: Cognitive enhancing effect in Lister rat assessed as change in escape latency pretreated 90 mins before sample phase by water maze delayed matching to position test; assay type: functional; conditions: read-out: MED; outline: as §2
CYP3A = CYP3A (Homo sapiens, UniProt P08684+P20815+P24462+Q9HB55); assay: Inhibition of human CYP3A; assay type: ADME
Rattus norvegicus [26] = organism: Rattus norvegicus; assay: Ratio MED for cognitive enhancing effect in lister rat during water maze delayed matching to position test to MED for adverse effect in lister rat during conditional taste aversion test; assay type: functional
Outline: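 Therapeutic window as water maze MED over CTA MED. Water maze: rats dosed orally daily in 0.5% methocel before sample trial, 0.01–3.0 mg/kg, n = 10; four 60 s trials/day, 4 h inter-trial delay, savings score. CTA: water-deprived male hooded Lister rats, 20 min 0.1% saccharin on two conditioning days, oral dose immediately after; LiCl 30.0 mg/kg ip control; test-day intake.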

[27] = Metabolic stability in dog hepatocytes assessed as compound metabolism level; assay type: ADME, cell-based, Canis lupus familiaris, Hepatocyte; conditions: read-out: Activity
[28] = Clearance in dog at 3 mg/kg, po or 1 mg/kg, iv; assay type: ADME, organism-based, Canis lupus familiaris; conditions: in vivo
Cytochrome P450 1A2 = biological target: T2, Cytochrome P450 1A2 (Homo sapiens, UniProt P05177); assay: Inhibition of human CYP1A2; assay type: ADME
T2 sequence (P05177 whole entry): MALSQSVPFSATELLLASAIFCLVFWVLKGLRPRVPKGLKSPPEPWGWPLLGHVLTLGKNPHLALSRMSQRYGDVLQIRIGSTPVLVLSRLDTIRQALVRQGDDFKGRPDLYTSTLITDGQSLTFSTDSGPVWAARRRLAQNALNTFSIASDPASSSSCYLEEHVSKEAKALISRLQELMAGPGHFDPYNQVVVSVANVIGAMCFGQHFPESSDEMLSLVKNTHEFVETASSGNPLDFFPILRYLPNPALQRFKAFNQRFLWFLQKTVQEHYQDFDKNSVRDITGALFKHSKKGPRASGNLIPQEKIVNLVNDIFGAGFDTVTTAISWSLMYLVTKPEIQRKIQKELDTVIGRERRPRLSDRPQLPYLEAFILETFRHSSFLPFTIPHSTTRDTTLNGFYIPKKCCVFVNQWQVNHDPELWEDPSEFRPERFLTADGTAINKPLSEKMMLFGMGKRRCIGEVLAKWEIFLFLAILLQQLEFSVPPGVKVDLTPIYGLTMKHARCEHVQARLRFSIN

[29] = Half life in rat at 10 mg/kg, po or 3 mg/kg, iv; assay type: ADME, organism-based; conditions: in vivo
[30] = Oral bioavailability in squirrel monkey at 10 mg/kg; assay type: ADME, organism-based; conditions: saimiri, in vivo
[31] = Metabolic stability in male rat hepatocytes assessed as compound metabolism level; assay type: ADME, cell-based, Hepatocyte; conditions: read-out: Activity
[32] = Metabolic stability in human hepatocytes assessed as compound metabolism level; assay type: ADME, cell-based, Hepatocyte; conditions: read-out: Activity
Cytochrome P450 2C9 [33] = biological target: T1, Cytochrome P450 2C9; assay: Competitive inhibition of CYP2C9; assay type: ADME
[34] = Ratio IC50 for PDE4 activity in human whole blood to IC50 for PDE4; assay type: tissue-based
Outline: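 Ratio of two IC50s. The numerator is from human whole blood stimulated with LPS, read as inhibition of TNF-α release. The denominator (PDE4QT) is the mean of the IC50s on the PDE4A, B and D catalytic domains. These were expressed as GST constructs in Sf9 cells by baculovirus. Each IC50 is the average of at least two experiments.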

Rattus norvegicus [35] = organism: Rattus norvegicus; assay: Cognitive enhancing effect in Lister rat assessed as change in escape latency pretreated before sample phase by water maze delayed matching to position test; assay type: functional; conditions: read-out: MED; outline: as §2

Cc1noc(/C(=C/c2cccc(-c3cc(C(C)(C)S(C)(=O)=O)cc4cccnc34)c2)c2ccc(S(C)(=O)=O)cc2)n1
Activity (Rattus norvegicus [1]): Active
concentration (Brain [2]): 21 nM
concentration (Brain [3]): 5.1 nM
concentration (Plasma [4]): 113 nM
MED (Rattus norvegicus [5]): 1 mg/kg
IC50 [6]: 23 nM
minimal effective dose (Rattus norvegicus [7]): 0.3 mg/kg
concentration (Plasma [8]): 27 nM

O=C(NC1CC1)c1cn(-c2cccc(-c3ccc([C@@H]4C[C@H]4C(=O)O)c(F)c3)c2)c2ncccc2c1=O
clearance [9]: 1 mL/min/kg
half-life [10]: 6.5 h
metabolised [11]: 20%
IC50 [12]: 0.53 nM
metabolised [13]: 10%
Activity [14]: > 35%
bioavailability [15]: 100%
bioavailability [16]: 38%
IC50 (Cytochrome P450 2D6): > 100000 nM
clearance [17]: 1.3 mL/min/kg
IC50 (Cytochrome P450 2C9 [18]): > 100000 nM
Activity (Hepatocyte): 23%
IC50 [19]: 940 nM
half-life [20]: 4.3 h
concentration (Brain [2]): 290 nM
IC50 (Phosphodiesterase 4): 550 nM
concentration (Brain [3]): 9.2 nM
concentration (Plasma [4]): 12000 nM
MED (Rattus norvegicus [5]): 10 mg/kg
IC50 [6]: 450 nM
half-life [21]: 6.6 h
clearance [22]: 1.7 mL/min/kg
IC50 [23]: 52 nM
bioavailability [24]: 77%
minimal effective dose (Rattus norvegicus [25]): 0.1 mg/kg
IC50 (CYP3A): > 100000 nM
Ratio (Rattus norvegicus [26]): 100
metabolised [27]: 30%
clearance [28]: 3.7 mL/min/kg
IC50 (Cytochrome P450 1A2): > 100000 nM
half-life [29]: 3.5 h
bioavailability [30]: 41%
metabolised [31]: 5%
metabolised [32]: 2%
concentration (Plasma [8]): 390 nM

O=C(NC1CC1)c1cn(-c2cccc(C#Cc3ccc[n+]([O-])c3)c2)c2ncccc2c1=O [MK-0873]
IC50 [12]: 5.1 nM
IC50 (Cytochrome P450 2C9 [33]): 40000 nM
Ratio IC50 [34]: 37
concentration (Brain [2]): 48 nM
IC50 (Phosphodiesterase 4): 190 nM
concentration (Brain [3]): 15 nM
concentration (Plasma [4]): 828 nM
MED (Rattus norvegicus [5]): 1 mg/kg
IC50 [6]: 64 nM
minimal effective dose (Rattus norvegicus [35]): 0.3 mg/kg
concentration (Plasma [8]): 258 nM
